Shown are actives, neighbours in structure and some others; about 2.5% of the full set was active somewhere.
TRPC4 PAM: allosterically enhances the mouse TRPC4 cation channel. 310,000 tested, 0.42% active. B-score at 10 µM. HEK293 TRPC4beta/mu-opioid, DAMGO EC20, Fluo-4 Ca2+ flux; stronger effect = higher value. Q9QUQ5;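 active = B-score of calcium response area above 5 SD of library B-scores, with initial fluorescence ratio within 5 SD of library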
Platelet DG rel: modulates dense granule release in human platelets. human platelet-rich plasma, SFLLRN dense granule ATP release, luminescence. inhibition, %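 (compounds screened at 7.5 µM in platelet-rich plasma)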. 300,000 tested, 0.22% active. AID 1663;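 active = mean replicate score, as percent of positive control, at or above 50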
TRPC6 act: activates the mouse TRPC6 cation channel; AID 2550; B-score at 10 µM; Q61143; HEK293-TRPC6 membrane potential dye fluorescence; stronger effect = higher value; 310,000 tested, 0.13% active;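 active = B-score of the integrated fluorescence ratio above library mean plus 3 SD, and starting fluorescence ratio within library mean plus 5 SD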;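 also: higher score means more depolarization so channel activation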
Target sequence (Q61143 whole entry, looked up): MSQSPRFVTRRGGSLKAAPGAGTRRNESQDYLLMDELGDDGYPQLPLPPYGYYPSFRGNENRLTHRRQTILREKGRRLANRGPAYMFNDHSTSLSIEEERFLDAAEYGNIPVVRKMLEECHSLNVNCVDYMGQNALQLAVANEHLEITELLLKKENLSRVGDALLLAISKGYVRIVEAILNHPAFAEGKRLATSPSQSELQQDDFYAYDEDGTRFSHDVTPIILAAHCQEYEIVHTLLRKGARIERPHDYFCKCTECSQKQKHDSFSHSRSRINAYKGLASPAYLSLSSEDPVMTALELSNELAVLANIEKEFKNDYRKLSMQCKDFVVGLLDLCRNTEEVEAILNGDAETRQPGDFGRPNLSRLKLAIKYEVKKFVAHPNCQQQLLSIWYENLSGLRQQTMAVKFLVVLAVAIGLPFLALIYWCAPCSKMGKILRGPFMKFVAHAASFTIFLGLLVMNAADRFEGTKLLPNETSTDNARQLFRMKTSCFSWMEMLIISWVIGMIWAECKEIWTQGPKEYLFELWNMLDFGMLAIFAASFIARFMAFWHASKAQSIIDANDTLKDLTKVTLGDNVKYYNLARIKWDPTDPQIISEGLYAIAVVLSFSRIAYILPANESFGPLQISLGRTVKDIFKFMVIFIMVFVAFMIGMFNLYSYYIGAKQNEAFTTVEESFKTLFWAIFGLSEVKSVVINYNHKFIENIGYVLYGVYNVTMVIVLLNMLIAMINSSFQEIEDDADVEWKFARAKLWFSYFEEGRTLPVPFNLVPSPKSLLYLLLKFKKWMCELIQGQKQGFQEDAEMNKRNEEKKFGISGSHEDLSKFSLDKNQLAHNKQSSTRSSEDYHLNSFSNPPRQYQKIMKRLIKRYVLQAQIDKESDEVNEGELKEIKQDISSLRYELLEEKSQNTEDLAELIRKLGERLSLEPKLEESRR
TRPC4 act: activators of mouse TRPC4 channel; Q9QUQ5; HEK293 TRPC4beta/mu-opioid, Fluo4 calcium fluorescence; stronger effect = higher value; B-score at 10 µM; 310,000 tested, 0.49% active; AID 2237;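 active = B-score above 5 SD of library B-scores, and initial fluorescence ratio not above library mean plus 5 SD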;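 also: positive B-score marks a calcium rise read as TRPC4 activation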
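Material: TRPC4beta and mu-opioid receptor HEK293 stable cells | Incubation: 45 min room-temperature Fluo4 loading, 110 s read | Detection: Kinetic Fluo4 calcium fluorescence | Measure: Integrated baseline-normalised fluorescence ratio, converted to per-well B score | Benchmarks: Low control buffer alone, high control maximal DAMGO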
TRPC4 inh: inhibitors of mouse TRPC4 channel; Q9QUQ5; HEK293 TRPC4beta/mu-opioid, DAMGO-evoked Fluo4 calcium flux; stronger effect = lower value; B-score at 10 µM; 300,000 tested, 0.39% active; AID 2247;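 active = B-score over 3 SD under the library average, no early fluorescence shift, positive overall ratio signal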
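Signal: kinetic Fluo4 fluorescence imaging of calcium influx. Material: stable TRPC4beta/mu-opioid receptor HEK293 cells. Probe or stimulus: DAMGO in two steps, submaximal then maximal.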
TRPC6 inhibitor: mouse TRPC6 channel inhibition; 310,000 tested, 1.1% active; AID 2553; HEK293-TRPC6, membrane potential dye, ACh-evoked depolarization; stronger effect = lower value; B-score at 10 µM; Q61143;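 active = B-score under library mean minus 3 SD, initial fluorescence not abnormally high, positive integrated signal ratio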;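 also: B-score derived from integrated fluorescence ratio over the kinetic read; more negative B-score means stronger inhibition of depolarization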
TRPC4 sel inh 2: second selectivity test of TRPC6 inhibitors: effect on mouse TRPC4; inhibition, % at 10 µM; 920 tested, 42% active; AID 2776; shares compounds with TRPC6 inhibitor; HEK293 TRPC4/MOR, membrane potential dye fluorescence; channel activated by saturating DAMGO dose;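 active = compounds whose fluorescence signal differed from control wells by over 3 SD, either direction, in both duplicate plates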
TRPC4 spec: selectivity of TRPC6 inhibitors: effect on mouse TRPC4; shares compounds with TRPC6 inhibitor; HEK293 TRPC4/mu-opioid, membrane potential fluorescence; activity change, negative = inhibition, % at 10 µM; 920 tested, 61% active; AID 2777;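 active = rise or fall in signal beyond 3 SD of buffer-only wells in both replicate plates, either sign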;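 also: integrated kinetic ratio of fluorescence range over baseline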
HEK293 MPD ctr 2-1: second counter-screen for TRPC6 inhibitors: parental HEK293 cells | 920 tested, 31% active | shares compounds with TRPC6 inhibitor | AID 2779 | signal change vs control, % at 10 µM | parental HEK293 membrane potential dye fluorescence; maximal acetylcholine challenge after compound addition;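 active = membrane potential signal moving either way by over 3 SD of the maximum-effect control, in both duplicate plates, meaning non-specific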
HEK293 MPD ctr-1: counter-screen for TRPC6 inhibitors: effect in parental HEK293 cells. shares compounds with TRPC6 inhibitor. parental HEK293 membrane potential dye fluorescence. membrane potential signal change, % at 10 µM. 920 tested, 60% active. AID 2780;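 active = membrane potential signal shifting up or down by more than 3 SD of buffer-only wells, on both duplicate plates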
HEK293 MPD ctr-2: parental HEK293 nonspecific activity of TRPC6 modulators; shares compounds with TRPC6 inhibitor; membrane potential dye fluorescence; membrane potential signal change, % at 10 µM; 2,400 tested, 51% active;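 active = membrane potential signal moves up or down beyond 5 SD from buffer-only wells, on both duplicate plates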
HEK293 MPD ctr 2-2: second counter-screen for TRPC6 modulators: effect in parental HEK293 cells. shares compounds with TRPC6 inhibitor. membrane potential dye fluorescence; after compound, maximal acetylcholine stimulation. inhibition, % at 10 µM. 2,400 tested, 14% active;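 active = membrane potential signal drops by more than 5 SD from the mean control signal, in both duplicate plates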
TRPC4 ctr mod: mouse TRPC4 off-target activity of TRPC6 modulators; shares compounds with TRPC6 inhibitor; HEK293 TRPC4/mu-opioid, membrane potential fluorescence; percent change from control (negative = decrease, positive = increase), % at 10 µM; 2,400 tested, 69% active;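 active = membrane potential signal moved up or down beyond 5 SD of buffer control wells, in both duplicate plates, actives on both sides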
TRPC4 ctr inh 2: mouse TRPC4 off-target activity of TRPC6 modulators, second screen; 2,400 tested, 55% active; HEK293 TRPC4/mu-opioid, membrane potential dye fluorescence; stimulated with maximal-effect DAMGO; AID 488928; shares compounds with TRPC6 inhibitor; inhibition, % at 10 µM;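 active = drop in membrane potential signal beyond 5 SD of the control wells in both duplicate plates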;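 also: TRPC4 counter screen for TRPC6 hits run under conditions tuned for TRPC6 not TRPC4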
TRPC6 block conf: mouse TRPC6 inhibitor confirmation; 3,300 tested, 43% active; AID 488960; HEK293-TRPC6, membrane potential dye, ACh-evoked depolarization; shares compounds with TRPC6 inhibitor; inhibition, % at 10 µM;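 active = fluorescence ratio falls more than 5 SD below the full-stimulation control mean, in both duplicate runs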;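 also: integrated fluorescence ratio of peak minus minimum over baseline after agonist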
TRPC6 act confirm: mouse TRPC6 activator confirmation; shares compounds with TRPC6 inhibitor; HEK293-TRPC6 membrane potential dye fluorescence, FDSS; activation, % at 10 µM; 2,800 tested, 11% active;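 active = ratio signal rise beyond 5 SD above unstimulated control wells' mean, seen in both duplicate runs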
Hits are given with their value; i = inactive; nt = no result shown.

SMILES	TRPC4 PAM	Platelet DG rel	TRPC6 act	TRPC4 act	TRPC4 inh	TRPC6 inhibitor	HEK293 MPD ctr-2	HEK293 MPD ctr 2-2	TRPC4 ctr mod	TRPC4 ctr inh 2	TRPC6 block conf	TRPC6 act confirm	others
COc1ccc(CNC(=O)COC(=O)C2CCN(S(=O)(=O)c3ccccc3C(F)(F)F)CC2)cc1	i	i	i	i	i	i	nt	nt	nt	nt	nt	nt
N=c1c(C(=O)NCC2CCCO2)cc2c(=O)n3ccccc3nc2n1Cc1ccco1 (stereo unspecified)	i	i	i	i	i	-5.3	i	76%	13%	i	i	i
Cc1cc(C)c2nc(N3CCN(C(=O)c4cccs4)CC3)sc2c1	i	i	i	i	i	-6.5	i	i	i	i	i	i
COc1ccc(C(=O)OCCN2CCCCC2)cc1	i	i	i	i	i	i	nt	nt	nt	nt	nt	nt
COc1ccc(C(CNC(=O)COc2cc(C)c(Cl)c(C)c2)N2CCCCC2)cc1 (stereo unspecified)	i	i	i	i	i	i	nt	nt	nt	nt	nt	nt
CC1=CC(=C(C#N)c2nc3ccccc3s2)C=C(C)N1CC1CCCO1 (stereo unspecified)	i	i	i	i	i	-9.84	485.5%	i	-92.5%	i	i	i
NCC12CC3CC(C1)CC(c1ccc(Br)cc1)(C3)C2	i	i	i	i	i	-8.6	nt	nt	nt	nt	62%	i	TRPC4 sel inh 2=44%;TRPC4 spec=-10%;HEK293 MPD ctr 2-1=i;HEK293 MPD ctr-1=-178%
Cc1ccc(S(=O)(=O)Nc2ccccc2C(=O)Nc2nc(-c3ccc(F)cc3)cs2)cc1	i	i	i	i	i	i	nt	nt	nt	nt	nt	nt
COc1cc(OC)c2c(-c3ccccc3)cc(=O)oc2c1C(CCN1CCN(c2ccccc2)CC1)c1ccc(N(C)C)cc1 (stereo unspecified)	i	i	i	i	i	i	nt	nt	nt	nt	nt	nt
CCOC(=O)CCCNC(=O)COC(=O)c1cccc(F)c1	i	i	i	i	i	i	nt	nt	nt	nt	nt	nt
O=C(Cn1[nH]c(=O)c2ccccc2c1=O)OCC(=O)N1CCc2ccccc2C1	i	i	i	i	i	-7.3	nt	nt	nt	nt	i	nt	TRPC4 sel inh 2=i;TRPC4 spec=7.2%;HEK293 MPD ctr 2-1=i;HEK293 MPD ctr-1=4.2%
CCN1CCN(c2ccc(S(=O)(=O)N3CCCCC3)cc2NC(=O)COc2cc(C)ccc2Cl)CC1	25	i	i	i	i	-5.7	i	i	i	54%	i	i
CC(C)c1ccc(N(CC(=O)NC2CCCC2)C(=O)CCC(=O)Nc2ccccn2)cc1	i	i	i	i	i	i	nt	nt	nt	nt	nt	nt
COc1cc(OC)c2c(C)cc(=O)oc2c1C(CCN1CCOCC1)c1ccc(N(C)C)cc1 (stereo unspecified)	i	i	i	i	i	-5.3	-141%	i	-28%	52%	42%	i
Cc1ccc(S(=O)(=O)N2CCN(C(=O)c3cccs3)CC2)cc1C	i	i	18	i	i	i	i	i	16%	i	nt	148%
COc1ccc2nc(C)cc(Nc3ccc(C(=O)O)cc3)c2c1	i	i	i	i	i	i	nt	nt	nt	nt	nt	nt
COc1ccccc1Nc1nc(NCC2CCCO2)c2ccccc2n1 (stereo unspecified)	i	i	i	i	-7	-8.8	nt	nt	nt	nt	112%	i	TRPC4 sel inh 2=32%;TRPC4 spec=-13%;HEK293 MPD ctr 2-1=i;HEK293 MPD ctr-1=-139%
Cc1nc(-c2ccc(S(=O)(=O)Oc3ccccc3Cl)s2)cs1	i	i	i	i	i	i	nt	nt	nt	nt	nt	nt
COc1ccc2nc(N(CCN(C)C)C(=O)c3ccc4c(c3)OCCO4)sc2c1	i	i	i	i	i	-5.1	i	i	-24%	72%	64%	i
Cc1cccc(C)c1OCC(O)CN1CCC(CN2C(=O)c3cccc4cccc(c34)C2=O)CC1 (stereo unspecified)	i	i	i	i	i	-8.35	nt	nt	nt	nt	64.4%	i	TRPC4 sel inh 2=39.5%;TRPC4 spec=-18.2%;HEK293 MPD ctr 2-1=i;HEK293 MPD ctr-1=-200.0%
O=C1/C(=C/c2cccc(Br)c2)SC(=S)N1/N=C/c1cc([N+](=O)[O-])ccc1O	i	i	i	i	i	i	nt	nt	nt	nt	nt	nt
COc1ccc(NC(=O)C2CCCN(S(=O)(=O)c3ccc4c(c3)CC(C)N4C(C)=O)C2)cc1 (stereo unspecified)	i	i	i	i	i	i	nt	nt	nt	nt	nt	nt
COc1cc(O)ccc1C(=O)CCc1ccc(O)cc1	i	i	i	i	i	i	nt	nt	nt	nt	nt	nt
O=C(CN1C(=O)NC2(CCCC2)C1=O)OCc1ccc(Cl)cc1Cl	i	i	i	i	i	i	nt	nt	nt	nt	nt	nt
CC(=O)c1ccc(NC(=O)C2CCCN(S(=O)(=O)c3ccc(-n4cnnn4)cc3)C2)cc1 (stereo unspecified)	i	i	i	i	i	i	nt	nt	nt	nt	nt	nt
SMILES	TRPC4 PAM	Platelet DG rel	TRPC6 act	TRPC4 act	TRPC4 inh	TRPC6 inhibitor	HEK293 MPD ctr-2	HEK293 MPD ctr 2-2	TRPC4 ctr mod	TRPC4 ctr inh 2	TRPC6 block conf	TRPC6 act confirm	others
O=C(NCc1ccc2c(c1)OCO2)c1ccc(NC(=O)C2CCCO2)cc1 (stereo unspecified)	i	i	i	i	i	i	nt	nt	nt	nt	nt	nt
Cc1ccc2c(c1)NC(=O)C(CC(=O)Nc1ccc(Br)c(C)c1)O2 (stereo unspecified)	i	i	i	i	i	i	nt	nt	nt	nt	nt	nt
COc1ccc(C2NC(=O)NC(O)(C(F)(F)F)C2C(=O)c2ccccc2)cc1OC (stereo unspecified)	i	i	i	i	i	i	nt	nt	nt	nt	nt	nt
O=C(C1CCCC1)N1CCC(CC2CC(c3cccc(Br)c3)=NO2)(C(=O)NCC2CCCCC2)CC1 (stereo unspecified)	i	i	i	i	i	i	nt	nt	nt	nt	nt	nt
CCCCOc1ccc(C(=O)OC2CC(C)N(C)CC2C)cc1 (stereo unspecified)	i	i	15	i	i	i	253%	i	50%	48%	i	120%
Cn1c(-c2ccc(F)cc2)cnc1NCc1cc2c(cc1[N+](=O)[O-])OCO2	i	i	i	i	i	-6.2	i	i	-16%	76%	72%	i
CCOc1ccccc1CN1CCN(CC2=Cc3cc(OC)ccc3OC2)CC1CCO (stereo unspecified)	i	i	i	i	i	i	nt	nt	nt	nt	nt	nt
O=C(NN=C1CCCC1)c1ccccc1[N+](=O)[O-]	i	i	i	i	i	-5.64	i	i	8.0%	i	i	i
